According to ChEMBL document CHEMBL1145441, “Synthesis and anti-HIV activity of new metabolically stable alkenyldiarylmethane non-nucleoside reverse transcriptase inhibitors incorporating N-methoxy imidoyl halide and 1,2,4-oxadiazole systems” (J Med Chem, 2007):
The source made the active and inactive calls.

How the values were obtained:
[1] = test system: Human immunodeficiency virus 2; experiment: Antiviral activity against HIV2 ROD in MT4 cells by MTT assay; type: functional, organism-based
Summary of the method: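 HIV-2 strain ROD infection of MT-4 cells; MTT cytoprotection read-out; EC50 is the 50% effective concentration against virus-induced cytopathicity; mean values from at least two separate experiments.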

[2] = Cytotoxicity against mock-infected MT4 cells; type: cell-based; details: human
Summary of the method: (§1)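 Mock-infected CEM-SS or MT-4 cells; CC50 defined as 50% cytotoxic concentration; means of at least two separate experiments.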

[3] = Metabolic stability in rat plasma; type: ADME, cell-free
Summary of the method: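 Hydrolytic stability in rat plasma in vitro, with 1,1-diphenylethylene or benzophenone as internal standard; samples followed by HPLC; half-life reported in minutes as mean ± SD of at least two separate experiments.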

[4] = test system: Human immunodeficiency virus 1; experiment: Antiviral activity against HIV1 RF in CEM-SS cells by XTT assay; type: functional, organism-based; details: for EC50: Human immunodeficiency virus 1, RF
Summary of the method: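 HIV-1 RF infection of CEM-SS cells, with protection scored by XTT cytoprotection assay; EC50 defined as 50% effective concentration for inhibiting cytopathicity; means of at least two separate experiments.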

[5] = Cytotoxicity against mock-infected CEM-SS cells; type: cell-based; details: human; summary of the method: as §1
[6] = target: Human immunodeficiency virus type 1 reverse transcriptase (Human immunodeficiency virus 1, UniProt Q72547); experiment: Inhibition of HIV1 recombinant reverse transcriptase
[7] = test system: Human immunodeficiency virus 1; experiment: Antiviral activity against HIV1 3B in MT4 cells by MTT assay; type: functional, organism-based; details: for EC50: Human immunodeficiency virus 1, 3B
Summary of the method: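 Cytoprotection read-out by MTT in MT-4 cells infected with HIV-1 strain IIIB; EC50 taken as the concentration giving 50% inhibition of viral cytopathicity; means of at least two separate experiments.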

CO/N=C(\Cl)CCC/C=C(\c1cc(C)c(OC)c(/C(Cl)=N/OC)c1)c1cc(C)c2oc(=O)n(C)c2c1
Activity [1]: inactive | CC50 [2]: 3.9 µM | half-life [3]: 82.8 h | Activity [4]: inactive | CC50 [5]: 1.3 µM | IC50 [6]: 0.6 µM

CO/N=C(\F)c1cc(/C(=C\CCCC(=O)OC)c2cc(C)c3oc(=O)n(C)c3c2)cc(C)c1OC
Activity [1]: inactive | CC50 [2]: 21 µM | half-life [3]: 0.153 h | EC50 [4]: 0.5 µM | CC50 [5]: 3.9 µM | EC50 [7]: 0.29 µM | IC50 [6]: 0.55 µM

CO/N=C(\Br)CCC/C=C(\c1cc(C)c(OC)c(/C(Br)=N/OC)c1)c1cc(C)c2oc(=O)n(C)c2c1
Activity [1]: inactive | CC50 [2]: 13.3 µM | half-life [3]: 2.6 h | Activity [4]: inactive | CC50 [5]: 2.1 µM | EC50 [7]: 6.3 µM | IC50 [6]: 0.85 µM

CONC(=O)c1cc(/C(=C\CCCC(=O)OC(C)(C)C)c2cc(C)c3oc(=O)n(C)c3c2)cc(C)c1OC
Activity [1]: inactive | CC50 [2]: 16.8 µM | Activity [4]: inactive | CC50 [5]: 5.2 µM | Activity [7]: inactive | IC50 [6]: > 100 µM

COC(=O)CCCC=C(c1cc(C)c(OC)c(C(=O)OC)c1)c1cc(C)c(OC)c(C(=O)OC)c1
Activity [1]: inactive | CC50 [2]: 6.1 µM | half-life [3]: 0.0127 h | EC50 [4]: 0.25 µM | CC50 [5]: 6 µM | IC50 [6]: 1 µM

CONC(=O)CCC/C=C(\c1cc(C)c(OC)c(C(=O)NOC)c1)c1cc(C)c2oc(=O)n(C)c2c1
Activity [1]: inactive | CC50 [2]: 18.4 µM | Activity [4]: inactive | CC50 [5]: 5.4 µM | Activity [7]: inactive | IC50 [6]: > 100 µM

COC(=O)CCC/C=C(\c1cc(C)c(OC)c(C(=O)OC)c1)c1cc(C)c2oc(=O)n(C)c2c1
Activity [1]: inactive | CC50 [2]: 16.9 µM | half-life [3]: 0.0217 h | EC50 [4]: 0.02 µM | CC50 [5]: 5.1 µM | IC50 [6]: 0.02 µM

CO/N=C(\F)c1cc(/C(=C\CCCc2nc(C)no2)c2cc(C)c3oc(=O)n(C)c3c2)cc(C)c1OC
Activity [1]: inactive | CC50 [2]: 12.4 µM | half-life [3]: 60.7 h | EC50 [4]: 0.7 µM | CC50 [5]: 2.9 µM | EC50 [7]: 0.24 µM | IC50 [6]: 0.67 µM
